Measurements taken from ChEMBL document CHEMBL3813689, “Discovery of Potent Benzofuran-Derived Diapophytoene Desaturase (CrtN) Inhibitors with Enhanced Oral Bioavailability for the Treatment of Methicillin-Resistant Staphylococcus aureus (MRSA) Infections” (J Med Chem, 2016).
Converted amounts (≈) assume the structure as drawn. The source made the active and inactive calls. No cut-off for these calls is given here.

What was measured:
Staphylococcus aureus [1] = experiment: Inhibition of staphyloxanthin pigment formation in Staphylococcus aureus Newman after 48 hrs by spectrophotometric method; assay type: functional, organism-based
Procedure, shortened: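 Compounds as 20 mM DMSO stocks, serial 2-fold dilutions in DMSO; 40 µL added to 4 mL TSB culture, 37 °C for 48 h, in triplicate. Cells washed twice with PBS, pigment extracted with methanol, OD450 measured; IC50 from dose-response curve fit of OD data.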

[2] = system: Trichophyton mentagrophytes; experiment: Antifungal activity against Trichophyton mentagrophytes measured after 7 days by serial dilution method; assay type: functional
Procedure, shortened: (§1)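 Broth serial dilution MIC per NCCLS in RPMI 1640 buffered with 0.165 M MOPS; compounds in DMSO diluted in medium. Dermatophytes incubated at 28 °C, read at 7 days. MIC taken as lowest concentration giving ≥80% growth inhibition versus control (turbidity).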

Nannizzia gypsea = experiment: Antifungal activity against Microsporum gypseum measured after 7 days by serial dilution method; assay type: functional; procedure, shortened: as §1
Trichophyton rubrum = experiment: Antifungal activity against Trichophyton rubrum measured after 7 days by serial dilution method; assay type: functional; procedure, shortened: as §1
Trichophyton verrucosum = experiment: Antifungal activity against Trichophyton verrucosum measured after 7 days by serial dilution method; assay type: functional; procedure, shortened: as §1
[3] = Aqueous solubility of the compound by HPLC method; assay type: physicochemical
Procedure, shortened: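 Calibration with standards at 50, 100, 200, 400 and 800 µg/mL in methanol (peak area vs concentration). 10 mg solid stirred in 1 mL pure water for 24 h, more added if still clear; syringe-filtered, 10 µL injected; solubility read from calibration curve.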

[4] = biological target: T1, 4,4'-diapophytoene desaturase (4,4'-diaponeurosporene-forming) (Staphylococcus aureus (strain Newman), UniProt O07855); experiment: Inhibition of Staphylococcus aureus Newman 6His-tagged CrtN expressed in Escherichia coli BL21(DE3) using diapophytoene as substrate assessed as pigment formation after overnight incubation by spectrophotometric method; parameters: species or system Staphylococcus aureus subsp. aureus str. Newman
T1 sequence (O07855 whole entry): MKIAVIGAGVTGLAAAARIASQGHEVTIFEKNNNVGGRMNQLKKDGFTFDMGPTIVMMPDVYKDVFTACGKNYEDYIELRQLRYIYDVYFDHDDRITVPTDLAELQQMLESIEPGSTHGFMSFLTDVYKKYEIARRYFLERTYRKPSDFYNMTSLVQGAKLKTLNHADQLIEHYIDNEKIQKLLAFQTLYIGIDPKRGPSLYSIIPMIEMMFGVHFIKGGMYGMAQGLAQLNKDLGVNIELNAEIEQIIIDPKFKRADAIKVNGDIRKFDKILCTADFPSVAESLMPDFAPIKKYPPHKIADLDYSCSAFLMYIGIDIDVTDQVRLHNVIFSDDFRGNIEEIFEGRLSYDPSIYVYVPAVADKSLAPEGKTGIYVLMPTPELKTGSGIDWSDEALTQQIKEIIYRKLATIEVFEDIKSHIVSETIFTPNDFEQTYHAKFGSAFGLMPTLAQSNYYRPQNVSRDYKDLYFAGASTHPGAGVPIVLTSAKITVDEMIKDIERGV
Procedure, shortened: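 Lysate of E. coli BL21(DE3) expressing 6His-CrtN (IPTG 0.5 mM, 16 °C overnight), ~1.41 mg CrtN per reaction, with diapophytoene–phosphatidylcholine emulsion in 0.02 M HEPES pH 7.5 plus FAD. Anaerobic via glucose oxidase 20 U/mL, catalase 20000 U/mL, glucose 2 mM (final). Started with lysate, overnight at 37 °C; triplicate.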

[5] = biological target: T2, 4,4'-diapophytoene desaturase (4,4'-diaponeurosporene-forming) (Staphylococcus aureus (strain Newman)) (UniProt O07855); details: Staphylococcus aureus subsp. aureus str. Newman; 100 uM
T2 sequence (whole entry): T1 sequence (O07855 whole entry)

Staphylococcus aureus [6] = experiment: Antibacterial activity against Staphylococcus aureus USA400 MW2 infected Balb/c mouse assessed as reduction of bacterial survival in liver at 5.2 mg, ip bid administered for 4.5 days followed by bacterial infection measured after 5 days; assay type: functional
Procedure, shortened: (§2)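 Female BALB/c mice, 6–8 weeks. Compound in sterile water ip once and every 12 h for 108 h, total 50 or 200 mg/kg; water controls. Infected 12 h after first dose with 4 × 10^7 CFU USA400 MW2 (100 µL). Killed 5 days post infection; liver or kidney CFU counted on TSA after homogenising in PBS/0.1% Triton X-100. n = 13; two-tailed Mann-Whitney.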

Staphylococcus aureus [7] = experiment: Antibacterial activity against Staphylococcus aureus USA400 MW2 infected Balb/c mouse assessed as reduction of bacterial survival in kidney at 5.2 mg, ip bid administered for 4.5 days followed by bacterial infection measured after 5 days; assay type: functional; procedure, shortened: as §2
Staphylococcus aureus [8] = experiment: Antibacterial activity against Staphylococcus aureus USA400 MW2 infected Balb/c mouse assessed as reduction of bacterial survival in liver at 1.3 mg, ip bid administered for 4.5 days followed by bacterial infection measured after 5 days; assay type: functional; procedure, shortened: as §2
Staphylococcus aureus [9] = experiment: Antibacterial activity against Staphylococcus aureus Mu50 infected Balb/c mouse assessed as reduction of bacterial survival in kidney at 5.2 mg, ip bid administered for 4.5 days followed by bacterial infection measured after 5 days; assay type: functional
Staphylococcus aureus [10] = experiment: Antibacterial activity against Staphylococcus aureus Mu50 infected Balb/c mouse assessed as reduction of bacterial survival in liver at 1.3 mg, ip bid administered for 4.5 days followed by bacterial infection measured after 5 days; assay type: functional
Staphylococcus aureus [11] = experiment: Antibacterial activity against Staphylococcus aureus Mu50 infected Balb/c mouse assessed as reduction of bacterial survival in liver at 5.2 mg, ip bid for 4.5 days administered for 4.5 days followed by bacterial infection measured after 5 days; assay type: functional
Staphylococcus aureus [12] = experiment: Antibacterial activity against Staphylococcus aureus Mu50 infected Balb/c mouse assessed as reduction of bacterial survival in kidney at 1.3 mg, ip bid administered for 4.5 days followed by bacterial infection measured after 5 days; assay type: functional
Staphylococcus aureus [13] = experiment: Antibacterial activity against Staphylococcus aureus USA400 MW2 infected Balb/c mouse assessed as reduction of bacterial survival in kidney at 1.3 mg, ip bid administered for 4.5 days followed by bacterial infection measured after 5 days; assay type: functional, organism-based; procedure, shortened: as §2

| Structure (SMILES) | IC50 (Staphylococcus aureus [1]) [µM] | other results |
| --- | --- | --- |
| Cc1cccc(/C=C/CN(C)Cc2cccc3ccoc23)c1 | > 1 | – |
| CN(C/C=C/c1cccc2ccccc12)Cc1cccc2ccoc12 | 0.888 | – |
| CN(C/C=C/C1CCCC1)Cc1cccc2ccoc12 | > 1 | – |
| CN(C/C=C/c1ccco1)Cc1cccc2ccoc12 | > 1 | – |
| C[C@@H](c1ncncc1F)[C@](O)(Cn1cncn1)c1ccc(F)cc1F [VORICONAZOLE] | – | MIC=<80 [2]: 0.03125 µg/mL (≈ 0.0895 µM); MIC80 (lowest concentration giving ≥80% growth inhibition) (Nannizzia gypsea): 0.25 µg/mL (≈ 0.716 µM); MIC80 (Trichophyton rubrum): 0.03125 µg/mL (≈ 0.0895 µM); MIC80 (lowest concentration giving ≥80% growth inhibition) (Trichophyton verrucosum): 0.03125 µg/mL (≈ 0.0895 µM) |
| CN(CC#Cc1ccccc1)Cc1cccc2ccoc12 | 0.164 | – |
| CN(CC/C=C/c1ccccc1)Cc1cccc2ccoc12 | > 1 | – |
| CN(C/C=C/c1cccc([N+](=O)[O-])c1)Cc1cccc2ccoc12 | > 1 | – |
| CC(C)N(C/C=C/c1ccccc1)Cc1cccc2ccoc12 | > 1 | – |
| C/C(=C\c1ccccc1)CN(C)Cc1cccc2ccoc12 | > 1 | – |
| OC(Cn1cncn1)(Cn1cncn1)c1ccc(F)cc1F [FLUCONAZOLE] | – | MIC=<80 [2]: 2 µg/mL (≈ 6.53 µM); MIC=<80 (Nannizzia gypsea): 8 µg/mL (≈ 26.1 µM); MIC=<80 (Trichophyton rubrum): 1 µg/mL (≈ 3.27 µM); MIC=<80 (Trichophyton verrucosum): 2 µg/mL (≈ 6.53 µM) |
| CN(C/C=C/c1ccc(F)cc1)Cc1cccc2ccoc12 | 0.0312 | – |
| CN(C/C=C/c1ccc(C(C)(C)C)cc1)Cc1cccc2ccoc12 | 0.0467 | – |
| CN(C/C=C/c1cccc(F)c1)Cc1cccc2ccoc12 | 0.513 | – |
| COC(=O)c1ccc(/C=C/CN(C)Cc2cccc3ccoc23)cc1 | 0.0169 | – |
| CN(C/C=C/c1ccccc1)Cc1cccc2ccoc12 | 0.247 | – |
| CN(C/C=C/c1ccc(Br)cc1)Cc1cccc2ccoc12.Cl | 0.00644 | solubility [3]: 3900 µg/mL; IC50 [4]: 0.355 µM |
| CN(C/C=C/c1ccccc1)Cc1cccc2ccccc12 | – | inhibition [5]: Active |

| Structure (SMILES) | IC50 (Staphylococcus aureus [1]) [µM] | other results |
| --- | --- | --- |
| CN(C/C=C/c1ccccc1[N+](=O)[O-])Cc1cccc2ccoc12 | > 1 | – |
| CN(CCCc1ccccc1)Cc1cccc2ccoc12 | > 1 | – |
| CN(Cc1cccc2ccoc12)C[C@@H]1C[C@H]1c1ccccc1 | > 1 | – |
| COc1ccc(/C=C/CN(C)Cc2cccc3ccoc23)cc1.Cl | 0.0111 | solubility [3]: 19700 µg/mL; IC50 [4]: 0.684 µM |
| CC(=O)N1CCN(c2ccc(OCC3COC(Cn4ccnc4)(c4ccc(Cl)cc4Cl)O3)cc2)CC1 (stereo not given) [KETOCONAZOLE] | – | MIC=<80 [2]: 0.0625 µg/mL (≈ 0.118 µM); MIC80 (lowest concentration giving ≥80% growth inhibition) (Nannizzia gypsea): 2 µg/mL (≈ 3.76 µM); MIC80 (Trichophyton rubrum): 0.5 µg/mL (≈ 0.941 µM); MIC80 (lowest concentration giving ≥80% growth inhibition) (Trichophyton verrucosum): 0.0625 µg/mL (≈ 0.118 µM) |
| C(=C\c1ccccc1)/CNCc1cccc2ccoc12 | > 1 | – |
| CN(C/C=C/c1ccc2ccccc2c1)Cc1cccc2ccoc12 | 0.0171 | – |
| O=P([O-])([O-])C(CCCc1cccc(Cc2ccccc2)c1)S(=O)(=O)[O-].[K+].[K+].[K+] (stereo not given) | – | Activity (Staphylococcus aureus [6]): 1.58 deltalog10CFU; Activity (Staphylococcus aureus [7]): 1.14 deltalog10CFU; Activity (Staphylococcus aureus [8]): 0.25 deltalog10CFU; Activity (Staphylococcus aureus [9]): 0.3 deltalog10CFU; Activity (Staphylococcus aureus [10]): 1.87 deltalog10CFU; Activity (Staphylococcus aureus [11]): 2.84 deltalog10CFU; Activity (Staphylococcus aureus [12]): 0.25 deltalog10CFU; Activity (Staphylococcus aureus [13]): Active |
| CN(C/C=C/c1ccccc1F)Cc1cccc2ccoc12 | 0.288 | – |
| CN(C/C=C/C=C/c1ccccc1)Cc1cccc2ccoc12 | 0.0042 | – |
| CN(C/C=C/C1CCCCC1)Cc1cccc2ccoc12 | > 1 | – |
| C/C=C/CN(C)Cc1cccc2ccoc12 | > 1 | – |
| CCN(C/C=C/c1ccccc1)Cc1cccc2ccoc12 | > 1 | – |
| Cc1ccc(/C=C/CN(C)Cc2cccc3ccoc23)cc1 | 0.0352 | – |
| CN(C/C=C/c1ccc(Cl)cc1)Cc1cccc2ccoc12.Cl | 0.0062 | solubility [3]: 7400 µg/mL; IC50 [4]: 0.219 µM |
| CN(C/C=C/c1ccc(Cl)cc1Cl)Cc1cccc2ccoc12.Cl | 0.00821 | solubility [3]: 7200 µg/mL; IC50 [4]: 0.74 µM |
| CN(C/C=C/c1ccccc1)Cc1cccc2occc12 | 0.759 | – |
| CN(C/C=C/c1ccc([N+](=O)[O-])cc1)Cc1cccc2ccoc12 | 0.0717 | – |
